Here are results for 8 compounds from ChEMBL document CHEMBL1140549, “Rational design of N-alkyl derivatives of 2-amino-2-deoxy-d-glucitol-6P as antifungal agents” (Bioorg Med Chem Lett, 2007).

Data set [1] deals with Glucose-6-phosphate isomerase (Saccharomyces cerevisiae S288c) (UniProt P12709). Description: Inhibition of yeast phosphoglucose isomerase upto 20 mM.
The nature of data set [2]: Inhibition of Candida albicans glucosamine-6P synthase by Elson-Morgan method. In short, it runs like this: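 Enzyme was Candida albicans GlcN-6P synthase purified to near homogeneity. Reactions ran in 25 mM phosphate buffer, pH 6.9, with 1 mM EDTA and 1 mM DTT, D-Fru-6P (0.5–7.5 mM) and L-glutamine (0.625–10 mM), plus inhibitor. Product was measured by a modified Elson–Morgan method. IC50 and Ki are means of three experiments, with SD.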

The subject of data set [3] is Candida albicans. The data set can be described thus: Antifungal activity against Candida albicans by serial dilution microplate method. The class given is functional.
For data set [4], the system named is Saccharomyces cerevisiae. The data set can be described thus: Antimicrobial activity against Saccharomyces cerevisiae ADCDR1 by serial dilution microplate method. The class given is functional. In short, it runs like this: (§1)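 Saccharomyces cerevisiae AD lacks the seven genes for the main drug-exporting membrane proteins. ADCDR1 is AD transformed with a plasmid carrying the gene for Candida albicans Cdr1p drug exporter. MIC was read by serial dilution in microplates.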

The subject of data set [5] is Candida tropicalis. Description: Antifungal activity against Candida tropicalis by serial dilution microplate method. The class given is functional.
For data set [6], the system named is Saccharomyces cerevisiae. The data set can be described thus: Antimicrobial activity against Saccharomyces cerevisiae AD by serial dilution microplate method. The class given is functional. In short, it runs like this:
as §1

Data set [7] relates to Nakaseomyces glabratus. Description: Antifungal activity against Candida glabrata by serial dilution microplate method. The class given is functional.
In data set [8] the test system is Candida albicans. Description: Drug uptake in Candida albicans assessed as uptake rate per mg dry weight. The class given is ADME, organism-based. The note with it: in vivo.

Converted amounts (≈) assume the structure as drawn. The source made the active and inactive calls. The rule behind the calls is not given here.

Sequence of Glucose-6-phosphate isomerase (Saccharomyces cerevisiae S288c) (P12709 whole entry): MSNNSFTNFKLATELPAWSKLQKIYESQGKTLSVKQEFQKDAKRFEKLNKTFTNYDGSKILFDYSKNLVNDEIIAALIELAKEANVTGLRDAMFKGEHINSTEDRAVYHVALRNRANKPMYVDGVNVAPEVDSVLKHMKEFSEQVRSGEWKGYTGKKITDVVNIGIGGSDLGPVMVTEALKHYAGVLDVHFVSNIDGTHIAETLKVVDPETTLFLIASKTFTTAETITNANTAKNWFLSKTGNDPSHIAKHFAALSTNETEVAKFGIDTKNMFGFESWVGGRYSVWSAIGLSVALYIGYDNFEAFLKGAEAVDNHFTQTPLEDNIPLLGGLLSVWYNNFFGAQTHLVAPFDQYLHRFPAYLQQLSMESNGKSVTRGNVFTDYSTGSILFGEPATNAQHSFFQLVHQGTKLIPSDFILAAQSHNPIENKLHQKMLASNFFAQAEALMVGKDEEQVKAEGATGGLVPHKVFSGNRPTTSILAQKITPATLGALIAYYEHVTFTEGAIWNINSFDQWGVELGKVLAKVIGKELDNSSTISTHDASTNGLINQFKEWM

One may read the IC50 as the concentration needed to halve the response being measured. One may read the Ki as the dissociation constant of the complex between target and ligand, obtained from inhibition or displacement. A word on the MIC: it is the least concentration at which growth counts as inhibited. `CCN[C@@H](CO)[C@@H](O)[C@H](O)[C@H](O)COP(=O)(O)O`: in data set [1], the outcome was inactive. This compound also returned an IC50 in data set [2] of 180 µM. The compound further had a Ki in data set [2] of 26 µM. Besides, the minimal inhibitory concentration (MIC) in data set [3] was determined as 1250 µg/mL (≈ 4320 µM); in data set [4] it was 2500 µg/mL (≈ 8640 µM); in data set [5], 2500 µg/mL (≈ 8640 µM); in data set [6], 2500 µg/mL (≈ 8640 µM); in data set [7], 2500 µg/mL (≈ 8640 µM). For the same compound, in data set [8], the Drug uptake was 2.9 nmol/mg/min.

As for `CCCN(CCC)[C@@H](CO)[C@@H](O)[C@H](O)[C@H](O)COP(=O)(O)O`, the outcome in data set [1] was inactive. Besides, 52 µM corresponded to half-maximal inhibition in data set [2] (IC50). In data set [2], the affinity, expressed as Ki, was 10 µM. For the same compound, the MIC in data set [3] stood at 160 µg/mL (≈ 463 µM); in data set [4], 160 µg/mL (≈ 463 µM); in data set [5], 625 µg/mL (≈ 1810 µM); in data set [6], 80 µg/mL (≈ 232 µM); in data set [7], 625 µg/mL (≈ 1810 µM). For the same compound, the Drug uptake in data set [8] came to 4.7 nmol/mg/min.

`N[C@@H](CO)[C@@H](O)[C@H](O)[C@H](O)COP(=O)(O)O`: the result in data set [1] was inactive. The compound also gave an IC50 in data set [2] of 230 µM. The compound also yielded a Ki in data set [2] of 35 µM. Besides, the minimal inhibitory concentration (MIC) in data set [3] came to 5000 µg/mL (≈ 19100 µM); in data set [4], 5000 µg/mL (≈ 19100 µM); in data set [5] it was 10000 µg/mL (≈ 38300 µM); in data set [6], 5000 µg/mL (≈ 19100 µM); in data set [7], 10000 µg/mL (≈ 38300 µM). Moreover, the Drug uptake in data set [8] was found to be 1.1 nmol/mg/min.

For the compound `CCCCCCN[C@@H](CO)[C@@H](O)[C@H](O)[C@H](O)COP(=O)(O)O`, the result in data set [1] was inactive. This compound had an IC50 in data set [2] of 290 µM. The Ki in data set [2] is 49 µM. The MIC in data set [3] is 625 µg/mL (≈ 1810 µM); in data set [4] it was 310 µg/mL (≈ 898 µM); in data set [5], 310 µg/mL (≈ 898 µM); in data set [6] it was 310 µg/mL (≈ 898 µM); in data set [7], 625 µg/mL (≈ 1810 µM). Further, the Drug uptake in data set [8] came out at 4.8 nmol/mg/min.

Regarding `CCCCN[C@@H](CO)[C@@H](O)[C@H](O)[C@H](O)COP(=O)(O)O`, in data set [1], the outcome was inactive. Further, inhibition in data set [2] was half-maximal at 115 µM (IC50). The same compound returned a Ki in data set [2] of 20 µM. The MIC in data set [3] was determined as 625 µg/mL (≈ 1970 µM); in data set [4] it was 1250 µg/mL (≈ 3940 µM); in data set [5], 1250 µg/mL (≈ 3940 µM); in data set [6] it was 1250 µg/mL (≈ 3940 µM); in data set [7], 1250 µg/mL (≈ 3940 µM). Further, the Drug uptake in data set [8] is given as 3.4 nmol/mg/min.

Regarding `CCN(CC)[C@@H](CO)[C@@H](O)[C@H](O)[C@H](O)COP(=O)(O)O`, the outcome in data set [1] was inactive. The compound further came in with an IC50 in data set [2] of 40 µM. In data set [2], this compound gave a Ki of 8 µM. For the same compound, the MIC in data set [3] worked out at 310 µg/mL (≈ 977 µM); in data set [4], 310 µg/mL (≈ 977 µM); in data set [5], 625 µg/mL (≈ 1970 µM); in data set [6], 310 µg/mL (≈ 977 µM); in data set [7], 625 µg/mL (≈ 1970 µM). The Drug uptake in data set [8] came out at 3.9 nmol/mg/min.

Take `CCCCN(CCCC)[C@@H](CO)[C@@H](O)[C@H](O)[C@H](O)COP(=O)(O)O`: the outcome in data set [1] was inactive. In data set [2], this compound showed an IC50 of 82 µM. In data set [2], this compound returned a Ki of 12 µM. Also, the minimum inhibitory concentration (MIC) in data set [3] worked out at 312 µg/mL (≈ 836 µM); in data set [4], 1250 µg/mL (≈ 3350 µM); in data set [5] it was 2500 µg/mL (≈ 6700 µM); in data set [6], 1250 µg/mL (≈ 3350 µM); in data set [7], 1250 µg/mL (≈ 3350 µM). In addition, the Drug uptake in data set [8] is on record as 5 nmol/mg/min.

Turning to `OC(Cn1cncn1)(Cn1cncn1)c1ccc(F)cc1F` [FLUCONAZOLE], the MIC in data set [3] amounted to 8 µg/mL (≈ 26.1 µM); in data set [4], 32 µg/mL (≈ 104 µM); in data set [5], 16 µg/mL (≈ 52.2 µM); in data set [6] it was 4 µg/mL (≈ 13.1 µM); in data set [7], 16 µg/mL (≈ 52.2 µM).
